# ChEMBL document CHEMBL1914423, “New imidazo[2,1-b]thiazole derivatives: synthesis, in vitro anticancer evaluation, and in silico studies” (Eur J Med Chem, 2011)
# Columns and labels:
# Format in all cases: functional
# HL-60(TB) = assay: Anticancer activity against human HL-60(TB) cells after 48 hrs by SRB assay; details: HL-60, 48 h
# In short: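 NCI-60 five-dose screen. Cells grown in RPMI 1640 with 5% FBS and 2 mM L-glutamine, seeded at 5000–40,000 cells/well, and held 24 h at 37 °C and 5% CO₂ before drug. DMSO stocks were diluted into five concentrations (10-fold or ½-log steps). Settled suspension cells were fixed with cold TCA, SRB-stained, and read at 515 nm. […] was taken where [(Ti−Tz)/(C−Tz)]×100 = 50.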
# HT-29 = assay: Anticancer activity against human HT-29 cells after 48 hrs by SRB assay; details: HT-29, 48 h
# In short: (§1)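 NCI five-dose screen. Cells in RPMI 1640 with 5% FBS and 2 mM L-glutamine, seeded at 5000–40,000 cells/well according to doubling time, then pre-incubated 24 h at 37 °C in 5% CO2. Drugs dissolved in DMSO, five concentrations by 10-fold or 1/2-log dilution. Cells fixed with TCA, SRB-stained, A515 read. IC50 solved from [(Ti−Tz)/(C−Tz)]×100 = 50.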
# CAKI-1 = assay: Anticancer activity against human Caki1 cells after 48 hrs by SRB assay; details: CAKI-1, 48 h; in short: as §1
# SK-MEL-28 = assay: Anticancer activity against human SK-MEL-28 cells after 48 hrs by SRB assay; details: SK-MEL-28, 48 h
# T47D = assay: Anticancer activity against human T47D cells after 48 hrs by SRB assay
# In short: (§2)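 NCI-60 five-dose mode: cells in RPMI 1640 with 5% FBS and 2 mM glutamine, plated at 5000–40,000 cells/well, and preincubated 24 h, with time-zero plates TCA-fixed. Drug given at five concentrations (10-fold or ½-log serial dilutions). Cold TCA fixation 60 min at 4 °C, SRB stain, Tris solubilization, A515. IC50 taken where [(Ti−Tz)/(C−Tz)]×100 = 50.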
# [1] = Anticancer activity against human Hs 578T cells after 48 hrs by SRB assay; in short: as §1
# OVCAR-3 = assay: Anticancer activity against human OVCAR3 cells after 48 hrs by SRB assay; details: OVCAR-3, 48 h
# CCRF-CEM = assay: Anticancer activity against human CCRF-CEM cells after 48 hrs by SRB assay; in short: as §1
# MDA-MB-231 = assay: Anticancer activity against human MDA-MB-231 cells after 48 hrs by SRB assay; details: MDA-MB-231, 48 h; in short: as §1
# NCI-H460 = assay: Anticancer activity against human NCI-H460 cells after 48 hrs by SRB assay; details: NCI-H460, 48 h
# NCI-H522 = assay: Anticancer activity against human NCI-H522 cells after 48 hrs by SRB assay; details: NCI-H522, 48 h
# SF-295 = assay: Anticancer activity against human SF295 cells after 48 hrs by SRB assay; details: SF-295, 48 h
# SN12C = assay: Anticancer activity against human SN12C cells after 48 hrs by SRB assay
# NCI-H322M = assay: Anticancer activity against human NCI-H322M cells after 48 hrs by SRB assay
# UACC-62 = assay: Anticancer activity against human UACC62 cells after 48 hrs by SRB assay; details: UACC-62, 48 h; in short: as §2
# NCI/ADR-RES = assay: Anticancer activity against human NCI/ADR-RES cells after 48 hrs by SRB assay
# KM12 = assay: Anticancer activity against human KM12 cells after 48 hrs by SRB assay; details: KM12, 48 h; in short: as §1
# HOP-92 = assay: Anticancer activity against human HOP92 cells after 48 hrs by SRB assay; details: HOP-92, 48 h; in short: as §1
# Malme-3M = assay: Anticancer activity against human MALME-3M cells after 48 hrs by SRB assay; in short: as §1
# ACHN = assay: Anticancer activity against human ACHN cells after 48 hrs by SRB assay; in short: as §1
# HCT-15 = assay: Anticancer activity against human HCT15 cells after 48 hrs by SRB assay; details: HCT-15, 48 h; in short: as §1
# COLO 205 = assay: Anticancer activity against human COLO205 cells after 48 hrs by SRB assay; details: COLO 205, 48 h; in short: as §1
# SK-MEL-2 = assay: Anticancer activity against human SK-MEL-2 cells after 48 hrs by SRB assay; details: SK-MEL-2, 48 h
# MDA-MB-435 = assay: Anticancer activity against human MDA-MB-435 cells after 48 hrs by SRB assay; details: MDA-MB-435, 48 h; in short: as §1
# HOP-62 = assay: Anticancer activity against human HOP62 cells after 48 hrs by SRB assay; details: HOP-62, 48 h; in short: as §1
# M14 = assay: Anticancer activity against human M14 cells after 48 hrs by SRB assay; details: M14, 48 h; in short: as §1
# HCT-116 = assay: Anticancer activity against human HCT116 cells after 48 hrs by SRB assay; details: HCT-116, 48 h; in short: as §1
# U-251 = assay: Anticancer activity against human U251 cells after 48 hrs by SRB assay; details: U-251, 48 h; in short: as §2
# [2] = read-out: LC50 (the source's name)
compound,measurement,setting,value
COc1cccc(-c2nc3sccn3c2-c2ccnc(NCCNC(=O)Nc3cccc(C(F)(F)F)c3)n2)c1,GI50,HL-60(TB),2.92 µM
same,LC50,HL-60(TB),> 100 µM
same,TGI,HL-60(TB),7.43 µM
same,GI50,HT-29,3.33 µM
same,TGI,HT-29,14 µM
same,CC50,HT-29; [2],> 100 µM
same,GI50,CAKI-1,3.5 µM
same,TGI,CAKI-1,10.3 µM
same,CC50,CAKI-1; [2],> 100 µM
same,GI50,SK-MEL-28,5.36 µM
same,TGI,SK-MEL-28,26.2 µM
same,CC50,SK-MEL-28; [2],> 100 µM
same,GI50,T47D,3.77 µM
same,TGI,T47D,13.8 µM
same,CC50,T47D; [2],61 µM
same,GI50,[1],3.15 µM
same,TGI,[1],29 µM
same,CC50,[1]; [2],> 100 µM
same,GI50,OVCAR-3,4.22 µM
same,TGI,OVCAR-3,20.3 µM
same,CC50,OVCAR-3; [2],> 100 µM
same,GI50,CCRF-CEM,8.43 µM
same,TGI,CCRF-CEM,> 100 µM
same,CC50,CCRF-CEM; [2],> 100 µM
same,GI50,MDA-MB-231,3.47 µM
same,TGI,MDA-MB-231,12 µM
same,CC50,MDA-MB-231; [2],> 100 µM
same,GI50,NCI-H460,2.94 µM
same,LC50,NCI-H460,> 100 µM
same,TGI,NCI-H460,14.4 µM
same,GI50,NCI-H522,2.67 µM
same,TGI,NCI-H522,8.51 µM
same,CC50,NCI-H522; [2],86.5 µM
same,GI50,SF-295,2.8 µM
same,TGI,SF-295,14.9 µM
same,CC50,SF-295; [2],> 100 µM
same,GI50,SN12C,4.03 µM
same,TGI,SN12C,26.5 µM
same,CC50,SN12C; [2],> 100 µM
same,GI50,NCI-H322M,7.23 µM
same,TGI,NCI-H322M,> 100 µM
same,CC50,NCI-H322M; [2],> 100 µM
same,GI50,UACC-62,2.55 µM
same,TGI,UACC-62,7.48 µM
same,CC50,UACC-62; [2],27.7 µM
same,GI50,NCI/ADR-RES,3.45 µM
same,TGI,NCI/ADR-RES,> 100 µM
same,CC50,NCI/ADR-RES; [2],> 100 µM
same,GI50,KM12,3.36 µM
same,TGI,KM12,10.1 µM
same,CC50,KM12; [2],39.3 µM
same,GI50,HOP-92,0.853 µM
same,TGI,HOP-92,9.47 µM
same,CC50,HOP-92; [2],> 100 µM
same,GI50,Malme-3M,3.86 µM
same,TGI,Malme-3M,26.8 µM
same,CC50,Malme-3M; [2],> 100 µM
same,GI50,ACHN,3.17 µM
same,TGI,ACHN,19.1 µM
same,CC50,ACHN; [2],> 100 µM
same,GI50,HCT-15,3.05 µM
same,TGI,HCT-15,16.4 µM
same,CC50,HCT-15; [2],> 100 µM
same,GI50,COLO 205,5.37 µM
same,TGI,COLO 205,19.2 µM
same,CC50,COLO 205; [2],58 µM
same,GI50,SK-MEL-2,2.03 µM
same,TGI,SK-MEL-2,4.46 µM
same,CC50,SK-MEL-2; [2],9.78 µM
same,GI50,MDA-MB-435,2.95 µM
same,TGI,MDA-MB-435,12.3 µM
same,CC50,MDA-MB-435; [2],> 100 µM
same,GI50,HOP-62,6.71 µM
same,LC50 (concentration killing 50% of starting cells),HOP-62,> 100 µM
same,TGI,HOP-62,42.4 µM
same,GI50,M14,2.96 µM
same,TGI,M14,8.48 µM
same,CC50,M14; [2],29.2 µM
same,GI50,HCT-116,3.45 µM
same,TGI,HCT-116,11.6 µM
same,CC50,HCT-116; [2],> 100 µM
same,GI50,U-251,3.95 µM
same,TGI,U-251,19.8 µM
same,CC50,U-251; [2],> 100 µM
